Experimental findings from ChEMBL document CHEMBL4610083, “Kendomycin Cytotoxicity against Bacterial, Fungal, and Mammalian Cells Is Due to Cation Chelation” (J Nat Prod, 2020) are described below.

Activity calls are given as the source filed them. The calls are words filed in the database; no cut-off is given here. Residues, ends and D or L forms follow the SMILES beside them. *: point of attachment. Cbz = O=C(OCc1ccccc1)*

Experiment [1] deals with Proteasome. Kind of experiment: Inhibition of proteosome in HEK293T cells assessed as reduction in UbG76V-GFP degradation at 250 nM incubated for 4 hrs by flow cytometric analysis. To be noted: Homo sapiens, HEK-293T. Background: In flow cytometry, cells or beads pass a laser one at a time.
The test system of experiment [2] is Proteasome. Kind of experiment: Inhibition of proteosome in human K562 cells assessed as reduction in UbG76V-GFP degradation at 2 uM incubated for 4 hrs by flow cytometric analysis. In short, it runs like this:
(§1)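 K562 cells carrying a lentivirally integrated, TRE2-driven UbG76V-GFP reporter. Reporter induced with 1 μg/mL doxycycline (final) 16 h before compound. Cells treated with compound or carrier for 4 h, then GFP fluorescence measured by flow cytometry.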

Experiment [3] has as its system HCT-116. Kind of experiment: Inhibition of protein biogenesis in human HCT116 cells assessed as reduction in total protein level preincubated for 30 mins followed by addition of 35S-labeled methionine/cysteine and measured after 90 mins by autoradiography. It counts as functional, cell-based. The method, boiled down:
(§2)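 HCT116 cells seeded at 0.5 × 10^6 per well and grown 24 h at 37 °C, 5% CO2. After two washes, compound in DMEM lacking Met/Cys was added for 30 min at 37 °C, then 100 μCi 35S-Met/Cys for a further 90 min. Secreted protein was recovered from medium by TCA precipitation, total protein by RIPA extraction of washed cells. Gels were read by phosphor screen imaging.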

Experiment [4] relates to HCT-116. Description: Inhibition of protein biogenesis in human HCT116 cells assessed as reduction in secreted protein level preincubated for 30 mins followed by addition of 35S-labeled methionine/cysteine and measured after 90 mins by autoradiography. It counts as functional, cell-based. In short, it runs like this:
as §2

Experiment [5] in a line: Metal chelating activity assessed as compound-Fe2+ complex formation by UV-Vis spectrophotometric analysis. In short, it runs like this:
(§3)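 250 μM compound titrated with increasing metal concentrations and absorption spectra recorded. A320 measured in quadruplicate; averages fitted to a binding curve to give apparent Kapp.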

Experiment [6] is described as follows: Metal chelating activity assessed as compound-Cu2+ complex formation by UV-Vis spectrophotometric analysis. In short, it runs like this: as §3
Experiment [7] concerns Proteasome. Description: Inhibition of proteosome in human K562 cells assessed as reduction in UbG76V-GFP degradation at 2.5 to 10 uM incubated for 4 hrs by flow cytometric analysis. In short, it runs like this: as §1
In experiment [8] the test system is HCT-116. Kind of experiment: Inhibition of protein biogenesis in human HCT116 cells assessed as reduction in total protein level at 100 to 1000 nM preincubated for 30 mins followed by addition of 35S-labeled methionine/cysteine and measured after 90 mins by autoradiography. It counts as functional, cell-based. The method, boiled down:
(§4)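 HCT116 cells seeded at 0.5 × 10^6/well and grown 24 h at 37 °C, 5% CO2. Washed, then given compound in Met/Cys-free DMEM for 30 min at 37 °C. Pulsed with 100 μCi 35S-Met/Cys for 90 min. Total protein taken by RIPA extraction of the cell pellet; secreted protein by TCA precipitation of the medium. Gels exposed to phosphor screens and scanned.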

Experiment [9] concerns HCT-116. Description: Inhibition of protein biogenesis in human HCT116 cells assessed as reduction in secreted protein level at 100 to 1000 nM preincubated for 30 mins followed by addition of 35S-labeled methionine/cysteine and measured after 90 mins by autoradiography. The format is functional, cell-based. The method, boiled down: as §4
Experiment [10] is described as follows: Metal chelating activity assessed as compound-Fe3+ complex formation by UV-Vis spectrophotometric analysis. The method, boiled down:
as §3

Experiment [11] in a line: Metal chelating activity assessed as compound-calcium complex formation by UV-Vis spectrophotometric analysis.
Experiment [12] can be described thus: Metal chelating activity assessed as compound-[…] complex formation by UV-Vis spectrophotometric analysis.
Experiment [13] relates to Bacillus subtilis. Kind of experiment: Antibacterial activity against Bacillus subtilis assessed as reduction in microbial growth in presence of FeCl2 by serial dilution method. The format is functional, organism-based. The method, boiled down: (§5)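 Mid-log cultures in LB back-diluted to low OD; 8-point compound serial dilution added, with or without freshly prepared 0.25 mM FeCl2 or 0.25 mM CuCl2. Incubation at 37 °C with orbital shaking at 1000 rpm. Cell density read as A600, duplicate data sets, inhibition curves fitted by regression.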

The subject of experiment [14] is Saccharomyces cerevisiae. Kind of experiment: Antifungal activity against Saccharomyces cerevisiae assessed as reduction in microbial growth in presence of FeCl2. The format is functional, organism-based. The method, boiled down:
(§6)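 Single-colony inhibition on solid medium, with or without 1 mM FeCl2 or 0.25 mM CuCl2 in the agar. Colonies washed off the plates with PBS and cell density read as A600. Inhibition curves fitted by regression.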

For experiment [15], the system named is HCT-116. Description: Antiproliferative activity against human HCT116 cells assessed as reduction in cell viability incubated for 72 hrs in presence of FeCl2 by AlamarBlue assay. The format is functional, cell-based. The method, boiled down: (§7)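 HCT116 cells in McCoy's 5A with 10% FBS, seeded at 2500 cells/well. Dosed 16 h after plating, with or without 0.5 mM FeCl2 or 0.5 mM CuCl2. After 72 h, 10% resazurin added for 4 h, then fluorescence read (ex 580/em 620 nm). Viability given as % of carrier growth; curves from quadruplicate technical replicates.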
Background: The colour change of resazurin is a common sign of viable cells or microbes.

Experiment [16] has as its system Bacillus subtilis. Description: Antibacterial activity against Bacillus subtilis assessed as reduction in microbial growth in presence of CuCl2 by serial dilution method. It counts as functional, organism-based. The method, boiled down: as §5
Experiment [17] relates to Saccharomyces cerevisiae. Description: Antifungal activity against Saccharomyces cerevisiae assessed as reduction in microbial growth in presence of CuCl2. It counts as functional, organism-based. In short, it runs like this: as §6
Experiment [18] deals with HCT-116. Description: Antiproliferative activity against human HCT116 cells assessed as reduction in cell viability incubated for 72 hrs in presence of CuCl2 by AlamarBlue assay. It counts as functional, cell-based. The method, boiled down: as §7
The nature of experiment [19]: Binding affinity to Cu2+ ion assessed as compound-Cu2+ formation by 1H NMR spectroscopy.
Experiment [20] in a line: Binding affinity to Fe2+ ion assessed as compound-Fe2+ formation by 1H NMR spectroscopy.

As to `CC(C)C[C@@H](C=O)NC(=O)[C@H](CC(C)C)NC(=O)[C@H](CC(C)C)NC(=O)OCc1ccccc1` (Cbz-Leu-Leu-Leu-aldehyde), the inhibition result in experiment [1] and in [2] was “Active” throughout.

Turning to `C[C@@H]1C[C@@H]([C@H](O)CC2CC(=O)NC(=O)C2)C(=O)[C@@H](C)C1`, the inhibition result in experiment [3] and in [4] was “Active” throughout.

In the case of `CC1=C2O[C@]3(O)C=C2C(=C(O)C1=O)[C@@H]1O[C@H](CC[C@H](C)/C=C(\C)C[C@@H](C)C[C@@H]3C)[C@H](C)[C@H](O)[C@H]1C`, the Activity result in experiment [5], in experiment [6] and in [10] was “Dose-dependent effect” in each case. The Kapp in experiment [5] stood at 19 µM; in experiment [6], 48 µM; in experiment [10] it was 76 µM. Further, the inhibition entry in experiment [1], in [7], in [8] and in [9] was “inactive” in each case. The outcome in [11], in experiment [12], in experiment [13], in experiment [14], in experiment [15] and in experiment [16] was inactive. The result in [17] was inactive. Besides, the result in [18], in experiment [19] and in experiment [20] was Active.
